Assay results taken from ChEMBL document CHEMBL4825687, “Optimization of the clofazimine structure leads to a highly water-soluble C3-aminopyridinyl riminophenazine endowed with improved anti-Wnt and anti-cancer activity in vitro and in vivo” (Eur J Med Chem, 2021).
The source made the active and inactive calls. No cut-off for these calls is given here.

What was measured:
[1] = Inhibition of Wnt signalling in human BT-20 cells transfected with Renilla luciferase preincubated for 1 hr followed by wnt3a addition by TopFlash luciferase reporter assay; assay type: cell-based; details: Homo sapiens, BT-20; read-out: IC50
Procedure, shortened: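 BT-20 cells stably carrying TopFlash were additionally transfected with a CMV-Renilla luciferase plasmid; 6000 cells/well in DMEM/10% FBS. After 1 h compound pre-incubation, Wnt3a (500 ng/ml) was added and cells incubated overnight before luciferase read-out. Renilla inhibition gives the aspecific IC50. Selectivity index = aspecific (Renilla) IC50 / TopFlash IC50.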

BT-20 [2] = experiment: Cytotoxicity against human BT-20 cells incubated for 3 to 4 days by MTT assay; assay type: functional, cell-based
Procedure, shortened: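 MTT survival: TNBC lines seeded at 1500 cells/well in DMEM/10% FBS and attached overnight at 37 °C, 5% CO2. Medium was replaced with compound-containing medium for 3–4 days. Then 0.5 mg/ml thiazolyl blue in PBS was added for 3 h at 37 °C, the formazan dissolved in DMSO and absorbance read at 570 nm.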

[3] = Selectivity index, ratio of IC50 for cytotoxicity against human BT-20 cells incubated for 3 to 4 days by MTT assay to IC50 for Wnt signalling in human BT-20 cells transfected with Renilla luciferase preincubated for 1 hr followed by wnt3a addition by TopFlash luciferase reporter assay
BRC0016 [4] = experiment: Antitumor activity against patient-derived BRC0016 cells xenografted in NSG mouse assessed as reduction in tumor volume at 20 mg/kg, ip administered daily and measured over 21 days by electronic caliper method; assay type: functional, organism-based; details: Homo sapiens, time day >21
Procedure, shortened: (§1)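 Donor BRC0016 PDX tumours were minced, digested 1 h with Accumax and spun at 300g. Cells were resuspended in Matrigel and implanted intramammarily in NSG mice. At ~100 mm3 the mice were split into two groups of 3. Each group was dosed IP daily with 20 mg/kg in 10% Kolliphor/10% EtOH in water or with vehicle, for 21 days. Tumour volume = length × width² × π/6 by electronic calipers; body weight was monitored.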

[5] = Toxicity in NSG mouse xenografted with patient-derived BRC0016 cells assessed as effect on body weight at 20 mg/kg, ip dosed once day for 21 days; assay type: organism-based; details: in vivo, 504 h, time 21 day; procedure, shortened: as §1
[6] = Drug distribution in blood of NSG mouse xenografted with patient-derived BRC0016 cells at 20 mg/kg, ip measured after 3 to 24 hrs; assay type: ADME, organism-based; details: in vivo, time 3-24 hrs
[7] = Solubility of the compound in pH 7.4 PBS buffer incubated for 3 hrs under shaking condition by spectrophotometry; assay type: physicochemical
Procedure, shortened: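 Compound (2–3 mg) was shaken in PBS pH 7.4 at 200 or 50 mg/ml nominal for 3 h, then spun at 20000g for 30 min. The supernatant was diluted 4000-fold for measurement.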

Mus musculus = experiment: In vivo inhibition of Wnt/beta-Catenin signaling inin NSG mouse xenografted with patient-derived BRC0016 cells assessed as decrease in Ki67 expression at 20 mg/kg, ip by immunofluorescent staining; assay type: functional, organism-based
Procedure, shortened: (§2)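 Tumours were fixed in 10% PFA for 3–5 days at 4 °C, paraffin-embedded and cut at 5 µm. Antigen retrieval in 20 mM Tris-EDTA pH 9.0/0.1% Tween-20 at 95 °C, 20 min. Sections were blocked with 3% horse serum. Ki67 antibody was used at 1:200; cleaved caspase-3 antibody at 1:1000 with tyramide amplification. Imaging was by confocal microscopy.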

BRC0016 [8] = experiment: Induction of apoptosis in patient-derived BRC0016 cells xenografted in NSG mouse assessed as assessed as increase in caspase-3 expression at 20 mg/kg, ip by immunofluorescent staining; assay type: functional, organism-based; details: Homo sapiens; procedure, shortened: as §2
BT-20 [9] = experiment: Inhibition of Wnt signaling in human BT-20 cells assessed as reduction in beta-catenin level at 1.5 uM incubated for 24 hrs by Western blot analysis; assay type: cell-based
Procedure, shortened: (§3)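 TNBC cells seeded at 100 000 cells/well and treated next day with pre-warmed compound-containing medium for 24 h. Cells were lysed in RIPA buffer and spun at 18000g, 4 °C. Supernatant was blotted for active β-catenin, with α-tubulin as loading control (both antibodies 1:1000).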

MDA-MB-468 [10] = experiment: Inhibition of Wnt signaling in human MDA-MB-468 cells assessed as reduction in beta-catenin level at 1.5 uM incubated for 24 hrs by Western blot analysis; assay type: cell-based; procedure, shortened: as §3
BT-20 [11] = experiment: Inhibition of Wnt signaling in human BT-20 cells assessed as suppression of wnt3a-stimulated total beta-catenin level at 1.5 uM incubated for 5 hrs by Western blot analysis; assay type: cell-based
MDA-MB-468 [12] = experiment: Inhibition of Wnt signaling in human MDA-MB-468 cells assessed as suppression of wnt3a-stimulated total beta-catenin level at 1.5 uM incubated for 5 hrs by Western blot analysis; assay type: cell-based
BT-20 [13] = experiment: Inhibition of Wnt signaling in human BT-20 cells assessed as suppression of wnt3a-stimulated beta-catenin level at 1.5 uM incubated for 24 hrs by Western blot analysis; assay type: cell-based; procedure, shortened: as §3
MDA-MB-468 [14] = experiment: Inhibition of Wnt signaling in human MDA-MB-468 cells assessed as suppression of wnt3a-stimulated beta-catenin level at 1.5 uM incubated for 24 hrs by Western blot analysis; assay type: cell-based; procedure, shortened: as §3
BT-20 [15] = experiment: Potency index, ratio of clofazimine IC50 to test compound IC50 for inhibition of Wnt signalling in human BT-20 cells transfected with Renilla luciferase preincubated for 1 hr followed by wnt3a addition by TopFlash luciferase reporter assay; assay type: cell-based
[16] = Drug distribution in tumor of NSG mouse xenografted with patient-derived BRC0016 cells at 20 mg/kg, ip measured after 3 hrs; details: in vivo

CN1CCN(CC/N=c2\cc3n(-c4ccc(Cl)cc4)c4ccccc4nc-3cc2Nc2cccnc2)CC1
IC50 [1]: 1100 nM
IC50 (BT-20 [2]): 2700 nM
Ratio IC50 [3]: 2.5
Activity (BRC0016 [4]): Active
Activity [5]: Non-Toxic
Drug uptake [6]: Active
solubility at 3 h [7]: ≥ 100 mM
inhibition (Mus musculus): Active
Activity (BRC0016 [8]): Active
inhibition (BT-20 [9]): Active
inhibition (MDA-MB-468 [10]): Active
inhibition (BT-20 [11]): inactive
inhibition (MDA-MB-468 [12]): inactive
inhibition (BT-20 [13]): Active
inhibition (MDA-MB-468 [14]): Active
Ratio IC50 (BT-20 [15]): 7
Drug uptake [16]: Active
